# Measurements reported in ChEMBL document CHEMBL3046448, “Design and syntheses of novel phthalazin-1(2H)-one derivatives as acetohydroxyacid synthase inhibitors” (J Agric Food Chem, 2006).
# pKi: −log10 of the molar value.
# Tests used:
# Amaranthus retroflexus [1] = assay: Herbicidal activity against Amaranthus retroflexus assessed as growth inhibition at 150 g ai/ha applied as post-emergence treatment under green house conditions measured 15 days post compound treatment; type: functional; conditions: 360 h, read-out: GI
# Outline: (§1)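 Post-emergence spray on pot-grown dicot weeds at the two-leaf stage in a greenhouse. Clay soil: pH 6.5, 1.6% organic matter, 37.3% clay, CEC 12.1 cmol/kg. Formulation: 100 g/L DMF/TW-80 emulsified concentrate, water-diluted to 150 g ai/ha. Untreated and DMF solvent controls. Visual inhibition rating at 15 days: ++ >80%, + 50-80%, − <50%.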
# Echinochloa crus-galli [2] = assay: Herbicidal activity against Echinochloa crus-galli (barnyard grass) assessed as growth inhibition at 150 g ai/ha applied as post-emergence treatment under green house conditions measured 15 days post compound treatment; type: functional; conditions: 360 h, read-out: GI
# Outline: (§2)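 Monocot weeds grown in pots in a greenhouse and sprayed post-emergence at the one-leaf stage. Clay soil: pH 6.5, 1.6% organic matter, 37.3% clay, CEC 12.1 cmol/kg. Formulation: 100 g/L emulsified concentrate (DMF, TW-80) diluted with water to 150 g ai/ha. Untreated and DMF controls included. Growth inhibition scored visually after 15 days: ++ >80%, + 50-80%, − <50%.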
# [3] = biological target: T1, Acetolactate synthase, chloroplastic (Arabidopsis thaliana, UniProt P17597); assay: Inhibition of wild type Arabidopsis thaliana acetohydroxyacid synthase
# T1 sequence (P17597 whole entry): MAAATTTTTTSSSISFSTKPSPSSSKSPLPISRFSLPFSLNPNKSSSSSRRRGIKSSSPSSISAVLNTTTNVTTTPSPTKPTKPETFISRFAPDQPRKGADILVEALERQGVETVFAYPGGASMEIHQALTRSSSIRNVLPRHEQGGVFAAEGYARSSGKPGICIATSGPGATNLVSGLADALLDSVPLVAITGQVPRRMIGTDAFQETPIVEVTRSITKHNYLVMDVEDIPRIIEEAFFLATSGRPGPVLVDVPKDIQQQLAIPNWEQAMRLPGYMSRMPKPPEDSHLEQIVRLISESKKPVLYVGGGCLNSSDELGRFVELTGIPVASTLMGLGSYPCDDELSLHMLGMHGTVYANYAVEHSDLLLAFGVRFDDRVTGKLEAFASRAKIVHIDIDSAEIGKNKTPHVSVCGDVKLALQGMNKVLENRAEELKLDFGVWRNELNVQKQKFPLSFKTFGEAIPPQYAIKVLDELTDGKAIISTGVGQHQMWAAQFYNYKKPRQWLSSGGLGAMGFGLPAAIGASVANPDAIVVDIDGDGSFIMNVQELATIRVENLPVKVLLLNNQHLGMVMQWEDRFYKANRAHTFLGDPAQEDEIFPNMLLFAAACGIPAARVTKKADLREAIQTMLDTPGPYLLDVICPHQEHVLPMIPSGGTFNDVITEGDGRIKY
# Setaria viridis [4] = assay: Herbicidal activity against Setaria viridis (green foxtail) assessed as growth inhibition at 150 g ai/ha applied as post-emergence treatment under green house conditions measured 15 days post compound treatment; type: functional; conditions: 360 h, read-out: GI; outline: as §2
# Chenopodium album [5] = assay: Herbicidal activity against Chenopodium album assessed as growth inhibition at 150 g ai/ha applied as pre-emergence treatment 24 hr after weeds seeds sowing under green house conditions measured 15 days post compound treatment; type: functional; conditions: read-out: GI
# Outline: (§3)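 Pre-emergence spray applied 24 h after sowing weeds in pots in a greenhouse. Clay soil: pH 6.5, 1.6% organic matter, 37.3% clay, CEC 12.1 cmol/kg. Formulation: 100 g/L emulsified concentrate (DMF solvent, TW-80 emulsifier) diluted with water to 150 g ai/ha. Untreated and DMF-treated controls. Growth inhibition judged visually at 15 days: ++ >80%, + 50-80%, − <50%.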
# Brassica juncea [6] = assay: Herbicidal activity against Brassica juncea assessed as growth inhibition at 150 g ai/ha applied as post-emergence treatment under green house conditions measured 15 days post compound treatment; type: functional; conditions: 360 h, read-out: GI; outline: as §1
# Setaria viridis [7] = assay: Herbicidal activity against Setaria viridis (green foxtail) assessed as growth inhibition at 150 g ai/ha applied as pre-emergence treatment 24 hr after weeds seeds sowing under green house conditions measured 15 days post compound treatment; type: functional; conditions: read-out: GI; outline: as §3
# Digitaria sanguinalis [8] = assay: Herbicidal activity against Digitaria sanguinalis (hairy crabgrass) assessed as growth inhibition at 150 g ai/ha applied as pre-emergence treatment 24 hr after weeds seeds sowing under green house conditions measured 15 days post compound treatment; type: functional; conditions: read-out: GI; outline: as §3
# Chenopodium album [9] = assay: Herbicidal activity against Chenopodium album assessed as growth inhibition at 150 g ai/ha applied as post-emergence treatment under green house conditions measured 15 days post compound treatment; type: functional; conditions: 360 h, read-out: GI; outline: as §1
# Digitaria sanguinalis [10] = assay: Herbicidal activity against Digitaria sanguinalis (hairy crabgrass) assessed as growth inhibition at 150 g ai/ha applied as post-emergence treatment under green house conditions measured 15 days post compound treatment; type: functional; conditions: 360 h, read-out: GI; outline: as §2
# Amaranthus retroflexus [11] = assay: Herbicidal activity against Amaranthus retroflexus assessed as growth inhibition at 150 g ai/ha applied as pre-emergence treatment 24 hr after weeds seeds sowing under green house conditions measured 15 days post compound treatment; type: functional; conditions: read-out: GI; outline: as §3
# Echinochloa crus-galli [12] = assay: Herbicidal activity against Echinochloa crus-galli (barnyard grass) assessed as growth inhibition at 150 g ai/ha applied as pre-emergence treatment 24 hr after weeds seeds sowing under green house conditions measured 15 days post compound treatment; type: functional; conditions: read-out: GI; outline: as §3
# Brassica juncea [13] = assay: Herbicidal activity against Brassica juncea assessed as growth inhibition at 150 g ai/ha applied as pre-emergence treatment 24 hr after weeds seeds sowing under green house conditions measured 15 days post compound treatment; type: functional; conditions: read-out: GI; outline: as §3
SMILES,inhibition of growth at 150 g/ha (Amaranthus retroflexus [1]),inhibition of growth at 150 g/ha (Echinochloa crus-galli [2]),pKi [3],inhibition of growth at 150 g/ha (Setaria viridis [4]),inhibition of growth at 150 g/ha (Chenopodium album [5]),inhibition of growth at 150 g/ha (Brassica juncea [6]),inhibition of growth at 150 g/ha (Setaria viridis [7]),inhibition of growth at 150 g/ha (Digitaria sanguinalis [8]),inhibition of growth at 150 g/ha (Chenopodium album [9]),inhibition of growth at 150 g/ha (Digitaria sanguinalis [10]),inhibition of growth at 150 g/ha (Amaranthus retroflexus [11]),inhibition of growth at 150 g/ha (Echinochloa crus-galli [12]),inhibition of growth at 150 g/ha (Brassica juncea [13])
COc1cc(OC)nc(Oc2cccc3c(C)nn(Cc4ccc(Br)cc4)c(=O)c23)n1,< 50%,< 50%,3.51,< 50%,< 50%,< 50%,< 50%,< 50%,< 50%,< 50%,< 50%,< 50%,< 50%
COc1cc(OC)nc(Oc2cccc3c(C)nn(Cc4ccccc4)c(=O)c23)n1,< 50%,< 50%,3.09,< 50%,< 50%,< 50%,< 50%,< 50%,< 50%,< 50%,< 50%,< 50%,< 50%
COc1cc(OC)nc(Oc2cccc3c(C)nn(Cc4cccc(Cl)c4)c(=O)c23)n1,> 80%,50%,3.67,< 50%,< 50%,50%,< 50%,< 50%,50%,< 50%,< 50%,< 50%,< 50%
CCOC(=O)Cn1nc(C)c2cccc(Oc3nc(OC)cc(OC)n3)c2c1=O,> 80%,> 80%,3.25,> 80%,< 50%,< 50%,< 50%,< 50%,50%,50%,< 50%,< 50%,< 50%
CCCn1nc(C)c2cccc(Oc3nc(OC)cc(OC)n3)c2c1=O,> 80%,50%,2.78,50%,< 50%,50%,< 50%,< 50%,50%,50%,< 50%,< 50%,< 50%
CCc1ccc(C(=O)n2nc(C)c3cccc(Oc4nc(OC)cc(OC)n4)c3c2=O)cc1,> 80%,50%,3.15,50%,< 50%,50%,< 50%,< 50%,50%,< 50%,< 50%,< 50%,< 50%
COc1cc(OC)nc(Oc2cccc3c(C)nn(Cc4cccc(Br)c4)c(=O)c23)n1,> 80%,50%,3.12,50%,< 50%,50%,< 50%,< 50%,< 50%,50%,< 50%,< 50%,< 50%
COc1cc(OC)nc(Oc2cccc3c(C)n[nH]c(=O)c23)n1,> 80%,> 80%,3.10,> 80%,< 50%,< 50%,< 50%,< 50%,50%,> 80%,< 50%,< 50%,< 50%
COc1cc(OC)nc(Oc2cccc3c(C)nn(CC4OCCO4)c(=O)c23)n1,> 80%,50%,3.11,> 80%,< 50%,50%,< 50%,< 50%,50%,50%,< 50%,< 50%,< 50%
CO/N=C(/C)c1cccc(Oc2nc(OC)cc(OC)n2)c1C(=O)OC [PYRIMINOBAC-METHYL],> 80%,> 80%,4.31,–,< 50%,–,< 50%,< 50%,> 80%,> 80%,< 50%,< 50%,< 50%
C=CCn1nc(C)c2cccc(Oc3nc(OC)cc(OC)n3)c2c1=O,> 80%,> 80%,2.28,> 80%,< 50%,< 50%,< 50%,< 50%,50%,50%,< 50%,< 50%,< 50%
CCn1nc(C)c2cccc(Oc3nc(OC)cc(OC)n3)c2c1=O,> 80%,> 80%,2.77,> 80%,< 50%,< 50%,< 50%,< 50%,50%,> 80%,< 50%,< 50%,< 50%
COc1cc(OC)nc(Oc2cccc3c(C)nn(Cc4ccccc4Br)c(=O)c23)n1,< 50%,< 50%,3.44,< 50%,< 50%,< 50%,< 50%,< 50%,< 50%,< 50%,< 50%,< 50%,< 50%
